Test results reported in publication PMC11842550 (Scientific Reports, 2025).
Entries after “also recorded” stand apart in the source; their conditions may differ. Read-outs that look alike come from different tables or passages of the source. Bridges are numbered along the chain shown (N, C = ends). Where no end group is shown, it is not given here.

Assays:
[1] = tested on: Borrelia; assay: Dot blot binding of individual phage clones to Borrelia; design: species or system Borrelia garinii (strain SKT-7.1); settings: spirochetes fixed on PVDF membrane, anti-M13 antibody
Outline: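 2 µl Borrelia (PBS, OD600 1.2) are spotted on activated PVDF, air-dried, fixed with 4% paraformaldehyde for 10 min, dried overnight and blocked for 1 h. Individual phage clones from the third panning (10^11) are added for 1 h with shaking. After PBS-0.05% Tween washes, anti-M13 pIII mAb (1:1000) then IRDye […] anti-mouse (1:15000) are applied, 1 h each. Read at 800 nm. No-phage negative control.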

[2] = tested on: spirochetal form of Borrelia; type: cell-based, Borrelia garinii (strain SKT-7.1); settings: 5 days, 33 °C; for viability of Borrelia (spirochetal form): peptide 1.67 µM, triplicate; for inhibition of the spiral form of Borrelia: 0.41 µM
Outline: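 Early-log Borrelia (BSK-II with 6% rabbit serum, 33 °C, about 2 weeks) are counted by flow cytometry. 2 × 10^3 cells go into 200 µl fresh BSK-II with test peptide at 6.67, 3.33, 1.67 or 0 µM, 33 °C for 5 days, then are recounted by flow cytometry. Percent inhibition is relative to 0 µM. Follow-up runs use 0.83, 0.41, 0.20 and 0.10 µM. Doxycycline (50 µM–5 nM) is the positive control.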

[3] = tested on: Borrelia; assay: ELISA binding of Bor peptides to Borrelia; design: species or system Borrelia garinii (strain SKT-7.1); settings: for affinity to spirochetal form, cystic form and trypsin-shaved Borrelia (ELISA): 2 µg/well
Outline: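 Paraformaldehyde-fixed early-log Borrelia in microtiter wells are incubated 1 h with His-tagged test peptide, 2 µg/well for screening. Two-fold dilutions from 2.6 µM to 86 nM are used for concentration dependence, with the peptide-omitted background subtracted. Detection: five PBS-T washes, HisProbe-HRP (1:1000, 0.5% BSA, 1 h, room temperature), TMB 25 min, 2 M H2SO4 stop, 450 nm. Triplicates. Negative controls omit Borrelia or peptide.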

[4] = tested on: HEK293T cells; assay: Cell toxicity, XTT assay; type: cell-based; settings: 3.33 µM, 24 h, six replicates
Outline: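 HEK293T cells are grown in high-glucose DMEM with 2 mM L-glutamine and 5% FBS (37 °C, 5% CO2) to 70% confluence. They get test peptide at 3.33 or 0 µM for 24 h. XTT reagent is added for 3 h and read at 450 nm. Controls are PBS (negative) and 0.1% Triton X. Six replicates. Metabolic activity is blank-subtracted sample ×100 over blank-subtracted PBS control.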

[5] = tested on: brain microvascular endothelial cells (BMECs); assay: Cell-ELISA binding to endothelial cells; settings: 2 µg peptide, fixed BMEC monolayer, triplicate
Outline: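 BMEC monolayers in 96 wells are washed with PBS and fixed in 4% paraformaldehyde for 10 min, then blocked. They are incubated with 2 µg His-tagged test peptide and washed with PBS-T. Bound peptide is detected with HisProbe-HRP (1:1000, 1 h, room temperature) and TMB (25 min), stopped with 2 M H2SO4, read at 450 nm. Triplicates. Negative controls omit cells or peptide.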

[6] = tested on: BBB model (BMECs, cell line D3); type: in vitro ADME; settings: 1 µg/ml Cy5.5 labelled, luminal to abluminal
Outline: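 D3 BMECs (5 × 10^5) are seeded on collagen-I-coated transwell inserts (1 µm pores) in complete endothelial medium. Barrier is confirmed by TEER and dextran. Cy5.5-NHS-labelled truncated OspA fragments (beta sheets 10–11 or 12–16), angiopep-2-Cy5.5 or CF770 dextran go luminally at 1 µg/ml, 37 °C. Abluminal fluorescence (650/705 nm; 770/797 nm) is read at 1, 2 and 3 h and converted by standard curves.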

[7] = tested on: cystic form of Borrelia; assay: Inhibition of conversion of cystic form into spirochetal form; type: cell-based, Borrelia garinii (strain SKT-7.1); settings: for recovery of cystic Borrelia and transformation into the spirochetal form: peptides 1.66 µM for 16 h
Outline: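 Cysts formed by 1:1 dilution of early-log culture in serum-free BSK-II, 2 weeks at 15 °C. 2 × 10^3 cysts exposed 16 h to test compound (two-fold series, 3.33–0.05 µM) in serum-free BSK-II, then pelleted and compound removed. Regrown 15 days at 33 °C in serum-containing BSK-II. Counted by flow cytometry; % inhibition vs PBS control; doxycycline 50 nM control.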

[8] = tested on: spirochetal form of Borrelia as well as biofilm; settings: compared to antibiotics; cited from earlier work
[9] = tested on: bacterial cell wall; settings: cited from earlier work

In the case of “ACHNETQKMCGGGS (disulfide 2-10 (inferred)) [Ph.Bor-9]”, the “binding of phage clone to Borrelia in dot blot” value (“binding of phage clone” below) [1] is reported as “best binders”.
With NEKGETSEKTIVRANGTRLEYTDIKSDG [O-BBB] the “borreliacidal effect on spirochetal form” value ([2]; 6.67 µM) was “no borreliacidal effect”, the “affinity to Borrelia (ELISA)” value ([3]; 2 µg peptide per well, fixed Borrelia, HisProbe-HRP, 450 nm, triplicate) was “no affinity for Borrelia” and the “effect on cell metabolic activity (XTT)” value [4] was “no adverse effects”. The “binding to brain microvascular endothelial cells (cell-ELISA)” value (shortened to “binding … (cell-ELISA)”) [5] was “bind endothelial cells”, the “crossing of BBB model compared with angiopep-2” value ([6]; 2nd hr) was “comparable to that of angiopep-2” and the “crossing of BBB model compared with angiopep-2” value ([6]; 3rd hr) was “significantly higher than that of angiopep-2”.
In the case of “MRGSHHHHHHGSNEKGETSEKTIVRANGTRLEYTDIKSDGIEGRVDGGGGSDDDDKMACGYSSFNRCGGGS (disulfide 59-67 (inferred)) [Bor-16]”, the “viability of Borrelia (spirochetal form)” value [2] is reported as less than 50%, the “recovery of cystic Borrelia and transformation into the spirochetal form” value [7] is reported as “significantly reduced” and the “binding … (cell-ELISA)” value [5] is reported as “bind endothelial cells”.
With “ACHNTPHHLCGGGS (disulfide 2-10 (inferred)) [Ph.Bor-23]” the “binding of phage clone” value [1] was “best binders”.
With `C[C@H]1c2cccc(O)c2C(=O)C2=C(O)[C@]3(O)C(=O)C(C(N)=O)=C(O)[C@@H](N(C)C)[C@@H]3[C@@H](O)[C@@H]21` [doxycycline, reference compound] the “inhibition of transformation and recovery of cysts into the spirochetal form” value ([7]; 0.05 µM for 16 h) was “did not inhibit”.
With “MRGSHHHHHHGSNEKGETSEKTIVRANGTRLEYTDIKSDGIEGRVDGGGGSDDDDKMACPRGIGLQCGGGS (disulfide 59-67 (inferred)) [Bor-26]” the “viability of Borrelia (spirochetal form)” value [2] was less than 50%, the “recovery of cystic Borrelia and transformation into the spirochetal form” value [7] was “significantly reduced” and the “binding … (cell-ELISA)” value [5] was “bind endothelial cells”.
For “ACQPRNLNNCGGGS (disulfide 2-10 (inferred)) [Ph.Bor-18]”, the “binding of phage clone” value [1] was “best binders”.
In the case of “ACLKLGEKWCGGGS (disulfide 2-10 (inferred)) [Ph.Bor-1]”, the “binding of phage clone” value [1] is reported as “best binders”.
For “ACNVRTCHDCGGGS (disulfide (positions not given here)) [Ph.Bor-24]”, the “binding of phage clone” value [1] was “best binders”.
In the case of “ACTPSFSKICGGGS (disulfide 2-10 (inferred)) [Ph.Bor-11]”, the “binding of phage clone” value [1] is reported as “best binders”.
For “ACGYSSFNRCGGGS (disulfide 2-10 (inferred)) [Ph.Bor-16]”, the “binding of phage clone” value [1] was “best binders”.
With “MRGSHHHHHHGSNEKGETSEKTIVRANGTRLEYTDIKSDGIEGRVDGGGGSDDDDKMACQPRNLNNCGGGS (disulfide 59-67 (inferred)) [Bor-18]” the “inhibition of the spiral form of Borrelia” value [2] was “more than 50%”, the “viability of Borrelia (spirochetal form)” value [2] was less than 50% and the “affinity to spirochetal form, cystic form and trypsin-shaved Borrelia (ELISA)” value [3] was “showed affinity for all three forms”. The “Absorbance450 in ELISA, binding to Borrelia” value ([3]; peptide 0.08 µM, early log phase Borrelia, negative control subtracted) was 0.8, the “binding to Borrelia in ELISA compared with other peptides” value ([3]; peptide 0.16 µM, early log phase Borrelia) was “significantly higher; also recorded: showed binding affinity” and the “binding … (cell-ELISA)” value [5] was “bind endothelial cells”.
In the case of “MRGSHHHHHHGSNEKGETSEKTIVRANGTRLEYTDIKSDGIEGRVDGGGGSDDDDKMACTPSFSKICGGGS (disulfide 59-67 (inferred)) [Bor-11]”, the “inhibition of the spiral form of Borrelia” value [2] is reported as “more than 50%”, the “viability of Borrelia (spirochetal form)” value [2] is reported as less than 50% and the “growth inhibition of cystic form” value ([7]; 0.41 µM, 16 h exposure, t-test p < 0.05) is reported as “inhibiting growth significantly”. For the same compound, the “recovery of cystic Borrelia and transformation into the spirochetal form” value [7] was “significantly reduced”, the “affinity to spirochetal form, cystic form and trypsin-shaved Borrelia (ELISA)” value [3] was “showed affinity for all three forms” and the “effect on cell metabolic activity (XTT)” value [4] was “no adverse effects”. The “binding … (cell-ELISA)” value [5] was “bind endothelial cells”.
In the case of melittin, the “effect on the spirochetal form of Borrelia as well as biofilm” value [8] is given as “significant effect” and the “time to destabilise the bacterial cell wall” value [9] is given as “roughly 75 min”.
With “ACRGATPMSCGGGS (disulfide 2-10 (inferred)) [Ph.Bor-8]” the “binding of phage clone” value [1] was “best binders”.
For “ACPRGIGLQCGGGS (disulfide 2-10 (inferred)) [Ph.Bor-26]”, the “binding of phage clone” value [1] was “best binders”.
For “ACHNTSARVCGGGS (disulfide 2-10 (inferred)) [Ph.Bor-29]”, the “binding of phage clone” value [1] was “best binders”.
